Compounds with a hit are over-represented: about 1.2% of the library has one in this group of screens.
Diaph act CS = counter-screen for diaphorase-based assays: diaphorase activators and chemical reducers. Diaphorase/resazurin coupled assay, resorufin fluorescence, 16 min; active compounds read high; 1 = vehicle wells, 0 = NADH-free wells. activation factor at 20 µM. 190,000 compounds, 0.005% hits;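 active = diaphorase activity raised at least twofold by the compound at 20 µM; inactive = activation factor below 2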
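Assay system: bacterial diaphorase enzyme (C. kluyveri) / Input: enzyme 0.07 U/mL final / Medium: 50 mM HEPES pH 7.4 with 4.542 mM MgCl2, 0.005% Tween 20 / Doses: single compound dose of 20 µM, 1% DMSO final / Incubation: 16 min enzyme reaction, ambient temperature / Signal: fluorescence, excitation 544 nm and emission 590 nm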
Redox H2O2 prof = compounds producing H2O2 with reducing agent – biochemical, NIH compound library profiling, artefact control for MLSCN library redox annotation, primary screen | activation, % at 10 µM | DTT-dependent redox cycling H2O2, phenol red/HRP absorbance; 100% = 100 µM peroxide control, 0% = buffer | 200,000 compounds, 0.03% hits | AID 878;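 active = activation of at least 50% relative to the plate's high and low controls in the primary single-dose screen; inactive = activation below 50%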;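 also: compound incubated with DTT at 0.8 mM final as the reducing agent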
PMI activator = phosphomannose isomerase (human) activation; activation factor at 20 µM; purified human PMI, coupled resazurin fluorescence, 20 min; active compounds read high; 1 = vehicle control, 0 substrate-free wells; 190,000 compounds, 0.005% hits; P34949;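 active = activation factor of 2 or more at 20 µM, relative to plate controls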
Target sequence (P34949 whole entry, looked up): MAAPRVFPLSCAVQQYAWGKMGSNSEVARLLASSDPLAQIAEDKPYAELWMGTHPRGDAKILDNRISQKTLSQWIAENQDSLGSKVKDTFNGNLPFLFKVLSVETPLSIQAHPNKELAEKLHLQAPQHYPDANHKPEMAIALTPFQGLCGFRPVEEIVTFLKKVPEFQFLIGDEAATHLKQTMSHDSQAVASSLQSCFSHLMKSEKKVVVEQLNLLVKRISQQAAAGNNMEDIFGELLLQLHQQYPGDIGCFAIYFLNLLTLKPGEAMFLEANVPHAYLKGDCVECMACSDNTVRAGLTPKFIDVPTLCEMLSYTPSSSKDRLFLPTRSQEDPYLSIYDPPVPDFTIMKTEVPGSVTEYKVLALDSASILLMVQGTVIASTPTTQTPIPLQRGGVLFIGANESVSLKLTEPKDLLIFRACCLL
PMI act satM6P = PMI (human) activation, high substrate; 190,000 compounds, 0.34% hits; activation factor at 20 µM; P34949; coupled PMI enzyme assay, resazurin fluorescence, 20 min; active compounds read high; 1 = untreated enzyme, 0 = substrate-free blank; AID 1216;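 active = activation factor of 2 or more at 20 µM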
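test system = human PMI in coupled enzyme assay | medium = HEPES-buffered pH 7.4 with magnesium and detergent | also added = 1.0 mM mannose-6-phosphate substrate with 0.22 mM NADP+ | compound = 20 µM single dose | times = 20 min incubation at room temperature | measured by = resorufin fluorescence (Ex 544/Em 590 nm) from resazurin via diaphorase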
NCF1 inh = p47phox (human) inhibition; p47phox/p22phox peptide binding, fluorescence polarization, 2 h; P14598; 220,000 compounds, 0.53% hits; inhibition, % at 24.7 µM;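 active = inhibition above about 30%, limit read from the data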
Efa HMGR inh = blocks class II HMG-CoA reductase of Enterococcus faecalis; purified E. faecalis HMGR, NADPH absorbance 340 nm kinetic; inhibition, % at 10 µM; 190,000 compounds, 0.41% hits;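 active = inhibition above a set limit, the median over all tested compounds plus 3 SD, cut at about 9.5% in these data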;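 also: enzyme runs in reverse so mevalonate oxidation gives rising NADPH absorbance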
Redox H2O2 DR = redox cycling H2O2 generation, confirmed | shares compounds with Redox H2O2 prof | DTT-dependent redox cycling H2O2, phenol red-HRP absorbance | EC50, µM | 60 compounds, 40% hits;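 active = EC50 under a set limit for hydrogen peroxide production with the reducing agent DTT present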
Numbers stand for hits; 0 = inactive; - = not tested or not shown.

SMILES	Diaph act CS	Redox H2O2 prof	PMI activator	PMI act satM6P	NCF1 inh	Efa HMGR inh	others
CC(C)NC(=O)C1CCN(C2CCN(Cc3ccc4cccc(F)c4n3)CC2)CC1	0	0	0	0	0	0
Cc1ccc(P(=O)(O)c2ccc(C)cc2)cc1	0	0	0	0	65	0
S=C1NC2(CCCC2)Nc2ccccc21	0	0	0	2.3	0	0
Cc1cccc(NC(=O)CN2CCSc3ccccc32)c1	0	0	0	0	0	13.3
CCOc1cc(N2CCOCC2)c(OCC)cc1NC(=O)COc1ncnc2ccccc12	0	0	0	0	0	0
Nc1cc(C(=O)O)ccc1Nc1ccc(F)c(F)c1	0	0	0	0	30.2	0
C#CCOCCOCCOCCNc1nc(N2CCN(C(=O)C(Cc3ccc(O)cc3)n3cc(C(N)CC(C)C)nn3)CC2)nc(N2CCN(C(=O)C(Cc3cc4ccccc4[nH]3)n3cc(C(N)C(C)CC)nn3)CC2)n1 (stereo not given)	0	0	0	0	-	0
COC1=C(N)C(=O)c2nc(-c3nc(C(=O)O)c(C)c(-c4ccc(OC)c(OC)c4O)c3N)ccc2C1=O	0	132	0	0	0	0	Redox H2O2 DR=1.5
CN(C)Cc1cc(O)c(CN(C)C)cc1O	-	-	-	-	37	-
COc1ccc(CCC(=O)N(C)CC(=O)Nc2ccc(N3CCOCC3)cc2)cc1	0	0	0	0	0	9.7
CC(C)(C)C1=C(C#N)C(c2ccc3c(c2)OCO3)C(C#N)=C(N)O1 (stereo not given)	0	0	0	0	0	11
O=C(NC1CCCCC1)[C@H](CSCc1ccccc1)N1Cc2ccccc2C1=O	0	0	0	0	0	0
COC(=O)c1ccccc1NC(=O)CSc1nnc(CNS(=O)(=O)c2ccc(C)cc2)n1C	0	0	0	0	0	14
CC(=O)N1CCc2ccccc2C1CC(=O)O (stereo not given)	0	0	0	0	0	0
COc1ccc(OC)c(Nc2nc(-c3sc(NC(=O)c4ccccc4)nc3C)cs2)c1	0	0	0	0	0	11
C#CCOCCOCCOCCNc1nc(N2CCN(C(=O)[C@H](C)n3cc(CCCN=C(N)N)nn3)CC2)nc(N2CCN(C(=O)[C@H](CCCCN)n3cc(CCCC)nn3)CC2)n1	0	0	0	0	0	10.2
S=C1NC2(CCCCCC2)N=C1c1ccccc1	0	0	0	0	0	0
COc1ccccc1NC(=O)C1=C(C)NC(=O)NC1c1ccccc1[N+](=O)[O-] (stereo not given)	0	0	0	0	0	11
CC(=O)C(C(C)=O)C1(O)C(=O)c2ccccc2C1=O	0	88	0	0	0	0	Redox H2O2 DR=0
COc1cc(NC(=O)c2cc3nc(-c4ccccc4)cc(-c4ccccc4)n3n2)cc(OC)c1OC	0	0	0	0	0	17.3
C=CCOc1c(OC)cc(/C=N/Nc2cccc(C(=O)O)c2)c(Br)c1Br	0	0	0	2.4	0	0
CCCCCCNC(=O)N[C@H](C(=O)NCCC[C@H]1CN2C(=NC[C@H]2C)N1CCC(c1ccccc1)c1ccccc1)C(C)O (stereo not given in full)	-	-	-	-	87.2	-
COc1cc(/C=N/NC(N)=O)ccc1OC(=O)c1cccs1	0	0	0	0	0	0
O=C1C(=O)c2ccc(-c3ccccc3)cc2-c2ccccc21	0	315	0	0	0	0	Redox H2O2 DR=0.91
O=C1c2ccccc2C(O)N1Cc1cccs1 (stereo not given)	0	0	0	0	0	0
SMILES	Diaph act CS	Redox H2O2 prof	PMI activator	PMI act satM6P	NCF1 inh	Efa HMGR inh	others
CC1CCCN(C(=O)C2CCN(CCCc3ccccc3)CC2)C1 (stereo not given)	0	0	0	0	0	0
COc1ccc(NC(=O)Cn2cccc2)cc1Cl	0	0	0	0	0	11
CN1CCN(CC(O)COc2ccc(C34CC5CC(CC(C5)C3)C4)cc2)CC1 (stereo not given)	0	0	0	0	72.7	0
COC(=O)c1cc(C(=O)c2ccc(Cl)cc2)n2c(=O)/c(=C\N(C)C)sc12	0	0	0	0	0	0
Cc1cc(C(F)(F)F)nn1Cc1n[nH]c(=S)n1-c1cccc(Cl)c1	0	0	0	0	0	0
CCN1CCN(c2cc3c(nn2)Oc2ccccc2N3C)CC1	0	0	0	0	0	0
C#CCOCCOCCOCCNc1nc(N2CCN(C(=O)[C@H]([C@@H](C)CC)n3cc([C@@H](N)CC(C)C)nn3)CC2)nc(N2CCN(C(=O)[C@H](Cc3cc4ccccc4[nH]3)n3cc([C@@H](N)Cc4ccc(O)cc4)nn3)CC2)n1	0	0	0	0	53.1	0
CC(C)CSc1n[nH]c(=S)s1	0	0	0	0	0	0
COC(=O)c1ccc(NC(=O)CN(C)Cc2cccc(F)c2)cc1	0	0	0	0	0	11
CCOC(=O)c1sc(-n2[nH]c(C)cc2=O)nc1C	0	0	0	2.4	0	0
Cc1nnc(SCc2ccccc2)[nH]c1=O	0	0	0	0	0	0
COc1ccc2ccc(=O)oc2c1	0	0	0	0	0	15
Cc1cccc(C(=O)O/N=C2\CCSc3ccc(C)cc32)c1	0	0	0	0	94	0
C/C(=N/Nc1ccc(C(=O)O)cc1)c1ccc(O)c(O)c1O	0	105	0	0	0	11	Redox H2O2 DR=0
O=C(CNC(=O)C1CCCCC1)Nc1ccccc1Cl	0	0	0	0	53.0	0
O=C1C=C(NCCN2CCOCC2)C(=O)c2cnccc21	0	176	0	0	0	0	Redox H2O2 DR=0
COc1ccc(C/C(C)=N/NS(=O)(=O)c2ccc(Br)cc2)cc1	0	0	0	0	0	15
O=[N+]([O-])c1cccc(/C=N/NS(=O)(=O)c2ccccc2)c1	0	0	0	0	0	0
CCCCCCn1ccc(=N)cc1	0	0	0	0	0	0
COc1ccc2c(c1)CCCC21NC(=O)N(CC(=O)NC(=O)NCc2ccccc2)C1=O (stereo not given)	0	0	0	0	0	0
Cc1ccc(SCC(=O)NCC(C)C)cc1	0	0	0	0	0	0
Cc1ccc(NC(=O)Cn2cccc2)cc1Cl	0	0	0	0	0	0
CC(NC(=O)COC(=O)c1ccc([N+](=O)[O-])s1)c1ccccc1 (stereo not given)	0	114	0	0	0	0	Redox H2O2 DR=0
CCOC(=O)COn1c(-c2cccc(Cl)c2)nc2ccc([N+](=O)[O-])cc21	0	0	0	2.1	0	0
Cc1ccc(CSc2nnc(C)c(=O)[nH]2)cc1	0	0	0	0	67	0

Screening data: PubChem BioAssay, several laboratories
